Experimental data of several laboratories.
Compare with care: the assays were run in different laboratories.
Cell line: SK-OV-3

For `COc1ccc(C(=O)/C=C/c2cccnc2)cc1S(N)(=O)=O`, the GI50 was 16.6 µM (cell growth or viability; SRB; 48 h).
The IC50 of `NC(=O)c1cccc2cn(-c3ccc([C@@H]4CCCNC4)cc3)nc12` is reported as 5.34 µM (colony formation).
`C[C@]12CC[C@@H]3c4ccc(O)cc4CC[C@H]3[C@@H]1CC[C@@H]2O` gave an EC50 of 18.1 µM (cell growth or viability; ATP luminescence; 72 h).
With `CC(=O)OC[C@H]1O[C@@H]([S-])[C@H](OC(C)=O)[C@@H](OC(C)=O)[C@@H]1OC(C)=O.CCP(CC)CC.[Au+]` the IC50 was 2.67 µM (cell growth or viability; resazurin).
For `COc1ccc(C(=O)/C=C/c2ccc(Cl)c(Cl)c2)cc1S(N)(=O)=O`, the inhibition was 48% (cell growth or viability; SRB; 10 µM).
`COc1cc(-c2ccc(-c3ccc(C(=N)N)nc3)s2)cc(OC)c1OC` gave a GI50 of 13.1 µM (cell growth or viability; SRB).
`COc1ccc(C(=O)/C=C/c2ccccc2Br)cc1S(N)(=O)=O` has a GI50 of 12.9 µM (cell growth or viability; SRB; 48 h).
`COc1cccc(Oc2ccccc2NC(=O)CNC(=O)c2cccc3ccccc23)c1` has a GI50 of 0.49 µM (cell growth or viability; SRB; 48 h).
`CCN1CCN(Cc2ccc(Nc3ncc(F)c(-c4cc(F)c5nc(C)n(C(C)C)c5c4)n3)nc2)CC1` gave an IC50 of 1.62 µM (cell growth or viability; CCK-8).
With `OCc1ccc2c(c1C#Cc1ccc(O)cc1)C(c1ccc(O)cc1)(c1ccc(O)cc1)c1cc(O)ccc1-2` the IC50 was greater than 50 µM (cell growth or viability; MTT; 48 h).
`COc1ccc(C(=O)/C=C/c2cccc(Cl)c2)cc1S(N)(=O)=O` gave a GI50 of 6.2 µM (cell growth or viability; SRB; 48 h).
`CC(C)C[C@H](NC(=O)[C@H](Cc1ccccc1)NC(=O)c1cnccn1)B(O)O` has an IC50 of 0.025 µM (cell growth or viability; ATP luminescence).
`S=C([S][Au-][P+](CCCCCC[P+]([Au-][S]C(=S)n1cccn1)(c1ccccc1)c1ccccc1)(c1ccccc1)c1ccccc1)n1cccn1` gave a GI50 of 2.06 µM (cell growth or viability).
`COc1ccc(C(=O)/C=C/c2c(F)cccc2Cl)cc1S(N)(=O)=O` gave an inhibition of 73% (cell growth or viability; SRB; 10 µM).
`Cn1ncnc1[C@H]1c2n[nH]c(=O)c3cc(F)cc(c23)N[C@@H]1c1ccc(F)cc1` has an IC50 of 0.0234 µM (colony formation).
The IC50 of `COc1cc(CNC(=O)CCCC/C=C/C(C)C)ccc1OCc1cn(-c2ccc(C#N)cc2)nn1` is reported as 32.5 µM (cell growth or viability; SRB).
The GI50 of `COc1ccc(-c2ccc(-c3ccc(C(=N)N)nc3)s2)cc1Cl` is reported as 1.75 µM (cell growth or viability; SRB).
The GI50 of `COc1ccc(C(=O)/C=C/c2ccc3ccccc3c2)cc1S(N)(=O)=O` is reported as 4.9 µM (cell growth or viability; SRB; 48 h).
The IC50 of `COc1cc(CNC(=O)CCCC/C=C/C(C)C)ccc1O` is reported as 22 µM (cell growth or viability; SRB).
